Tests used:
[1] = tested on: MS2 coat protein; experiment: apparent Kd, MS2 coat protein; higher = weaker binding; RNA-MaP array; tryptophan 2.4 mM where present
Summary of the method: (§1)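 The titrant was SNAP-549-labelled MS2 coat protein, run from 0.7 or 1.5 nM in doubling steps to 3 µM. It was applied to designs transcribed by stalled E. coli RNA polymerase on Illumina sequencing-chip clusters, without ligand first and then with constant ligand, in 100 mM Tris-HCl pH 7.5, 80 mM KCl, 4 mM MgCl2, BSA, DTT, yeast tRNA and Tween-20. The apparent Kd is the median of filtered per-cluster binding-curve fits, with green signal normalised to red-channel RNA signal and control-cluster median Fmax.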

[2] = tested on: MS2 coat protein; experiment: apparent Kd, MS2 coat protein; higher = weaker binding; RNA-MaP array; theophylline 2 mM where present
Summary of the method: as §1

[3] = designed as: OFF switch for tryptophan, no ligand
[4] = ligand present: tryptophan, designed as: OFF switch for tryptophan
[5] = designed as: ON switch for tryptophan, no ligand
[6] = ligand present: tryptophan, designed as: ON switch for tryptophan
[7] = designed as: OFF switch for theophylline, no ligand
[8] = ligand present: theophylline, designed as: OFF switch for theophylline
[9] = designed as: ON switch for theophylline, no ligand
[10] = ligand present: theophylline, designed as: ON switch for theophylline

Sequence	apparent Kd [2, 7]	apparent Kd [2, 8]	apparent Kd [2, 9]	apparent Kd [2, 10]	also measured
GGAGUAGGAAACUAUUCCAAUCCUCGUGAACGAGGACCGGUACGGCCGCCACUCGAUAAUUAAUAACAUGAGGAUCACCCAUGUA	–	–	–	–	apparent Kd [1, 3]: 83.7 nM; apparent Kd [1, 4]: 121 nM
GUCCUCAUGACGGCCGCCACUAAACAUGAGGAUCACCCAUGUAAUGAUCCAUUAAAUGAUAAUAGUAGGACCGGGUCAAAAUAAA	–	–	–	–	apparent Kd [1, 5]: 477 nM; apparent Kd [1, 6]: 669 nM
UUCAGCUAGUCGGCCGCCACUACAUGAGGAUCACCCAUGUCGGUCCUCACUGCUUCGGCAGUGUGUAGGACCGGGACUAGCUGAG	–	–	–	–	apparent Kd [1, 3]: 72.3 nM; apparent Kd [1, 4]: 720 nM
ACGACGGCUGCGGCCGCCACUGUACAUGAGGAUCACCCAUGUGUAGUAAUUGGGACCCUGUGUUACAGGACCGGGUAGUUGAUUA	–	–	–	–	apparent Kd [1, 3]: 34.6 nM; apparent Kd [1, 4]: 69.9 nM
UGUAUUACGAAAGUAGUACAUCGUGUUCGACGAGGACCGGUACGGCCGCCACUCGGACAUGAGGAUCACCCAUGUAGCGAAAGCU	–	–	–	–	apparent Kd [1, 5]: 158 nM; apparent Kd [1, 6]: 256 nM
GGUUACUCUACGGCCGCCACUGUCAUGUAAAGAUACCUGUACAUGACAUGAGGAUCACCCAUGUGCAGGACCGGGUAGUGUAACC	–	–	–	–	apparent Kd [1, 5]: 152 nM; apparent Kd [1, 6]: 130 nM
AACAUACAAUAUUAGGUGGAUAUAAGGCGGCGAGGACCGGUACGGCCGCCACUCGCGUACAUGAGGAUCACCCAUGUCUGAAACU	–	–	–	–	apparent Kd [1, 5]: 20.4 nM; apparent Kd [1, 6]: 23.5 nM
GAACAGUCGGACAUGAGGAUCACCCAUGUGCGAGGACCGGUACGGCCGCCACUCGACAAGGGCGGUCCCGAAGCGAACAUACGCG	–	–	–	–	apparent Kd [1, 3]: 23.8 nM; apparent Kd [1, 4]: 14.7 nM
ACAUGAGGAUCACCCAUGUGAAGCAGGGUACGAGGACCGGUACGGCCGCCACUCGAACAUUAUAACGAGUGAAUGGCAACGAUGU	–	–	–	–	apparent Kd [1, 3]: 11.9 nM; apparent Kd [1, 4]: 14.2 nM
AAGCUGACAAGAAGGUGUUCCUAAGCUGAUACCAGCCUGGAAACAGGCCCUUGGCAGCAGCACAUGAGGAUCACCCAUGUAAUAA	118 nM	79.2 nM	–	–	–
GCUUGGGUGGCACAGCCCUGGCAGUGCGAUACCAGCACGGUAACGUGCCCUUGGCAGCGCACAUGAGGAUCACCCAUGUGGUGCG	69.5 nM	345 nM	–	–	–
GAGCUGAUGUAGAAAUUUUAUUUAUGAGAUACCAGUACAGAAAUGUACCCUUGGCAGCUCAUUUUUACAUGAGGAUCACCCAUGU	12.5 nM	13.8 nM	–	–	–
GCACUACAUGAGGAUCACCCAUGUGCAGAUACCAGAGGUGUAUGCCUCCCUUGGCAGCUGAGUAGCUCUGGAGGCCUAUUGGUUU	–	–	15 nM	19.1 nM	–
AGACAUGAGGAUCACCCAUGUAGCAUGGAUACCAGAUCCAGAUUUAUCCCUUGGCAGCUGUGGUAAAGUGAUGGAUUGCUCCUAG	44.3 nM	55.5 nM	–	–	–
AGCGUAUAGACGGAUACCAGCGCCAAUUAACAUGAGGAUCACCCAUGUAGUGUGGGUGGACGCCCUUGGCAGCCGAGUAUAGGUA	97.8 nM	284 nM	–	–	–
CUCCGAGGCUAUACUAUACGCCUUUGUGAUACCAGAAUAAAUAUAUUCCCUUGGCAGCAUCACAUGAGGAUCACCCAUGUGCCAU	–	–	11.7 nM	18 nM	–
AUGUAAGUGGUGUCACUGUGGUCUAGUGAUACCAGUAUCGAAAGAUACCCUUGGCAGCGCUAGAACAUGAGGAUCACCCAUGUUU	68.8 nM	34.3 nM	–	–	–
UGUAUGUGAUUUGAUACCAGACCAGCUGGUGGUACAUGAGGAUCACCCAUGUAGGUUUGGGUCCCUUGGCAGCAAAUCGCAUACU	–	–	47.9 nM	30 nM	–
UGACAUUGCUCAGAUACCAGACAUGAGGAUCACCCAUGUACCAAGGUAACCGAAAGGCAUGUCCCUUGGCAGCUGAGCAAUGUCU	11.1 nM	225 nM	–	–	–
UGUAACAUGAGGAUCACCCAUGUGAGUGAUACCAGAUUAGUAGUAGUCCCUUGGCAGCAUAUUGGGCGAGUGUAUAGUCUAUGCG	–	–	165 nM	221 nM	–

Sequence	apparent Kd [2, 7]	apparent Kd [2, 8]	apparent Kd [2, 9]	apparent Kd [2, 10]	also measured
UUAUUUAUAAUGGAUACCAGUCGUAUGGCCCGGAAUCCUGACAUGAGGAUCACCCAUGUCGACCCUUGGCAGCUGUUAUGGGUUU	14.5 nM	24.6 nM	–	–	–
CGGUUUGUGAUGGAUACCAGCAGAGAAAAUGUUUAUCCUAACAUGAGGAUCACCCAUGUGUGCCCUUGGCAGCUGUUGUGGGCUG	50.5 nM	84.9 nM	–	–	–
GCACCAGGUACGGAUACCAGACGUUGCCAAACAGGGUGACAUGAGGAUCACCCAUGUACUGUCCCUUGGCAGCCGUACCUGGUGC	22.3 nM	653 nM	–	–	–
ACUCGGUGUUUGUUGCUCCGAGUGUAUGAUACCAGUUAGUUUUAUGGCCCUUGGCAGCAUAGGACAUGAGGAUCACCCAUGUGUU	–	–	32.6 nM	45.7 nM	–
UAUAUAUAUAUUGAUACCAGCAGAGAAAACGUUUAUCCUAACAUGAGGAUCACCCAUGUAUGCCCUUGGCAGCGGUAUAUAUAUA	25.7 nM	38 nM	–	–	–
UCUUUCUAUGUAGAUACCAGCAUGUUAUCUUUCUUUUGACAUGAGGAUCACCCAUGUAAAUGCCCUUGGCAGCUACAUUUUCUUU	–	–	21.4 nM	15.4 nM	–
AAGACAUGAGGAUCACCCAUGUGGAGGGAUACCAGCCUGUGUGUGGGCCCUUGGCAGCUUAAAUUUAAUUUAAUUAAAUAAAUUU	–	–	34.7 nM	36.1 nM	–
UUCUGGACCCGUGAUACCAGAGACAUGAGGAUCACCCAUGUACAUGAGGAUCACCCAUGUCUCCCUUGGCAGCACUGCAGGGAGC	115 nM	875 nM	–	–	–
AUAACAUGAGGAUCACCCAUGUAAGGUGAUACCAGACGAAGUAAAGUCCCUUGGCAGCACAAGCAUAGUUGCGAAUAUUGAUAGA	–	–	469 nM	63.1 nM	–
AACAUGAGGAUCACCCAUGUGUCCCUUGAUACCAGUCCCAUGUGAGACCCUUGGCAGCAAACAUGAGGAUCACCCAUGUCCCAUG	–	–	102 nM	142 nM	–
UGACAUUGCUGCGAUACCAGACAUGAGGAUCACCCAUGUACCAAGGUAAAGAAAUAACGUGUCCCUUGGCAGCGCAGCAAUGUCU	9.91 nM	91.1 nM	–	–	–
UCAUUUGAGUGAGAUGUAAGGUAUCAUGAUACCAGUAGAUAAUUAUACCCUUGGCAGCAUAACAUGAGGAUCACCCAUGUACAUG	22.8 nM	24.2 nM	–	–	–
UACACAUGACAUGAUACCAGCCCAUGUGAACAUGAGGAUCACCCAUGUAUGAGGACAUGAGGCCCUUGGCAGCAUGUAUACAUGA	–	–	10.2 nM	10.2 nM	–
UUUGCACAUGAGGAUCACCCAUGUACAGAUACCAGCCUCAUCUACGGCCCUUGGCAGCUGAGAUAAUGGUGACGUGAUGGGCUUU	14 nM	26.3 nM	–	–	–
CAUAAUUUAUCCUAUAAAACUAUUAGUGAUACCAGCACCUCAUGAUGCCCUUGGCAGCACUUACAUGAGGAUCACCCAUGUUUUA	–	–	172 nM	214 nM	–
UUAAAUGUGACGGAUACCAGCGUGUUGUAGAACAUGAGGAUCACCCAUGUAGUGAUCAAGCGCCCUUGGCAGCUGGUAUGUUUGA	–	–	191 nM	300 nM	–
UAAAAUAAAAGGGUGAAGGUAUAAACAGAUACCAGCCAGAUAACUGGCCCUUGGCAGCUGAAUGACAUGAGGAUCACCCAUGUCU	–	–	12 nM	33.3 nM	–
UGUAACAUGAGGAUCACCCAUGUGAGUGAUACCAGAUAAGUAGUAGUCCCUUGGCAGCAUAUUGGGCGAGUGUAUAGUCUAUACG	–	–	157 nM	179 nM	–
ACUAGCGCACAUGAUACCAGCGACAUGAGGAUCACCCAUGUACGGCGUGUAUCGAAAGGUUGCCCUUGGCAGCAUGAUAGCGCUG	13.9 nM	255 nM	–	–	–
GAUGAUAUUGCAGAUACCAGACACAUGAGGAUCACCCAUGUCGCUGGGUUACUGGGUCGUGUCCCUUGGCAGCUGCGAUAUCAUC	44 nM	339 nM	–	–	–
